The values that follow come from ChEMBL document CHEMBL3046238, “Synthesis and biological activity evaluation of 1,2,3-thiadiazole derivatives as potential elicitors with highly systemic acquired resistance” (2009).

Type in all cases: functional
The test system of one experiment is Alternaria solani. The experiment can be described thus: Antifungal activity against Alternaria solani assessed as growth inhibition at 50 ug/mL measured after 2 days post dose. To be noted: 48 h, read-out: GI.
A further experiment relates to Alternaria mali. The experiment can be described thus: Antifungal activity against Alternaria mali assessed as growth inhibition at 50 ug/mL measured after 2 days post dose. To be noted: 48 h, read-out: GI.
In the next experiment the test system is Botrytis cinerea. The experiment in a line: Antifungal activity against Botryotinia fuckeliana assessed as growth inhibition at 50 ug/mL measured after 2 days post dose. As to conditions: for inhibition of growth at 50 µg/mL: 48 h, read-out: GI.
The test system of a further experiment is Mycosphaerella arachidis. The experiment can be described thus: Antifungal activity against Mycosphaerella arachidis assessed as growth inhibition at 50 ug/mL measured after 2 days post dose. To be noted: 48 h, read-out: GI.
In experiment [1] the test system is Tobacco mosaic virus. The experiment in a line: Induction of systemic acquired resistance against Tobacco mosaic virus (TMV) in tobacco plants exposed to 50 ug/mL compound through leaf spray followed by 7 days culture under green house conditions assessed as inhibition of viral growth in leaves infected with Tobacco mosaic virus (TMV) measured 72 hr post viral infection by half-leaf juice rubbing method. Also noted: scale not given: the % may be the effect or the level left. In short, it runs like this:
(§1)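 Tobacco plants received compound by leaf spray or by soil irrigation, with double-distilled water as CK. Newly grown leaves were then rub-inoculated with TMV (5.88×10-2 μg/mL), and plants were kept at 25 °C for 72 h. Lesions on inoculated leaves were counted. Inhibition = (CK−A)/CK×100 from mean lesion numbers versus control.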

The next experiment deals with Puccinia triticina. The experiment can be described thus: Antifungal activity against Puccinia triticina inoculated on 500 ug/mL compound pre-treated wheat plants with 3 to 5 leaves assessed as growth inhibition. In outline:
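Healthy wheat plants at the 3-5 leaf stage were sprayed with compound (500 μg/mL) and then inoculated with spores. Inhibition percentage was calculated against the corresponding spore stack.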

A further experiment has as its system Alternaria kikuchiana. The experiment can be described thus: Antifungal activity against Alternaria kikuchiana assessed as growth inhibition at 50 ug/mL measured after 2 days post dose. To be noted: for inhibition of growth at 50 µg/mL: 48 h, read-out: GI.
A further experiment concerns Sclerotinia sclerotiorum. The experiment in a line: Antifungal activity against Sclerotinia sclerotiorum assessed as growth inhibition at 50 ug/mL measured after 2 days post dose. As to conditions: for inhibition of growth at 50 µg/mL: 48 h, read-out: GI.
In another experiment the test system is Colletotrichum lagenaria. The experiment in a line: Antifungal activity against Colletotrichum lagenaria assessed as growth inhibition at 50 ug/mL measured after 2 days post dose. As to conditions: 48 h, read-out: GI.
Another experiment deals with Fusarium fujikuroi. The experiment in a line: Antifungal activity against Fusarium fujikuroi assessed as growth inhibition at 50 ug/mL measured after 2 days post dose. As to conditions: 48 h, read-out: GI.
Another experiment concerns Fusarium oxysporum. The experiment can be described thus: Antifungal activity against Fusarium oxysporum assessed as growth inhibition at 50 ug/mL measured after 2 days post dose. As to conditions: 48 h, read-out: GI.
The next experiment relates to Phomopsis asparagi. The experiment in a line: Antifungal activity against Phomopsis asparagi assessed as growth inhibition at 50 ug/mL measured after 2 days post dose. To be noted: for inhibition of growth at 50 µg/mL: 48 h, read-out: GI.
The subject of experiment [2] is Fusarium oxysporum f. sp. vasinfectum. The experiment in a line: Antifungal activity against Fusarium oxysporum f. sp. vasinfectum assessed as growth inhibition at 50 ug/mL measured after 2 days post dose. As to conditions: for inhibition of growth at 50 µg/mL: 48 h, read-out: GI.
Experiment [3] deals with Tobacco mosaic virus. The experiment can be described thus: Induction of systemic acquired resistance against Tobacco mosaic virus (TMV) in tobacco plants exposed to 500 ug/mL compound through leaf spray followed by 7 days culture under green house conditions assessed as inhibition of viral growth in leaves infected with Tobacco mosaic virus (TMV) measured 72 hr post viral infection by half-leaf juice rubbing method. Also noted: scale not given: the % may be the effect or the level left. In outline: as §1

Another experiment concerns Cytospora mali. The experiment can be described thus: Antifungal activity against Valsa mali assessed as growth inhibition at 50 ug/mL measured after 2 days post dose. To be noted: for inhibition of growth at 50 µg/mL: 48 h, read-out: GI.
A further experiment has as its system Ustilaginoidea virens. The experiment can be described thus: Antifungal activity against Villosiclava virens assessed as growth inhibition at 50 ug/mL measured after 2 days post dose. To be noted: for inhibition of growth at 50 µg/mL: 48 h, read-out: GI.
The next experiment deals with Fusarium graminearum. The experiment can be described thus: Antifungal activity against Fusarium graminearum assessed as growth inhibition at 50 ug/mL measured after 2 days post dose. As to conditions: 48 h, read-out: GI. In short, it runs like this:
(§2)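 Compound stock at 500 μg/mL in DMF, diluted with sterile water in the dish and mixed into potato dextrose agar before setting. A 4 mm diameter fungal plug is placed on the plate and cultured at 24-26 °C. Colony diameter is measured after 2 days.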

In experiment [4] the test system is Colletotrichum gloeosporioides. The experiment in a line: Antifungal activity against Glomerella cingulata assessed as growth inhibition at 50 ug/mL measured after 2 days post dose. As to conditions: for inhibition of growth at 50 µg/mL: 48 h, read-out: GI.
Experiment [5] concerns Botryosphaeria berengeriana. The experiment in a line: Antifungal activity against Botryosphaeria berengeriana assessed as growth inhibition at 50 ug/mL measured after 2 days post dose. To be noted: 48 h, read-out: GI.
The next experiment deals with Ceratobasidium cereale. The experiment can be described thus: Antifungal activity against Ceratobasidium cereale assessed as growth inhibition at 50 ug/mL measured after 2 days post dose. As to conditions: 48 h, read-out: GI.
Another experiment concerns Rhizoctonia solani. The experiment can be described thus: Antifungal activity against Rhizoctonia solani assessed as growth inhibition at 50 ug/mL measured after 2 days post dose. To be noted: 48 h, read-out: GI.
The subject of the next experiment is Phytophthora infestans. The experiment can be described thus: Antifungal activity against Phytophthora infestans assessed as growth inhibition at 50 ug/mL measured after 2 days post dose. In outline:
as §2

Active and inactive are the calls of the source. No cut-off for these calls is given here.

As to `Cc1csc(NC(=O)c2snnc2C)n1`, the inhibition of growth at 50 µg/mL in the experiment on Alternaria solani came to 35.7%; with Alternaria mali it was 50%; in the experiment with Mycosphaerella arachidis it was 29.4%; in the experiment on Alternaria kikuchiana it was 17.6%; in the experiment with Colletotrichum lagenaria, 17.6%; with Fusarium fujikuroi, 64.3%. Besides, the results for the inhibition of growth at 50 µg/mL in the experiment on Fusarium oxysporum and in the experiment with Fusarium graminearum were 15% and 7.1%, respectively. In addition, the “growth inhibition (GI)” value (with Botrytis cinerea; in the experiment on Puccinia triticina; in the experiment with Sclerotinia sclerotiorum; with Phomopsis asparagi; in experiment [2]; in the experiment on Cytospora mali) was “inactive” throughout. In addition, the “growth inhibition (GI)” value (in the experiment on Ustilaginoidea virens; in experiment [4]) was “inactive” throughout. Besides, the Activity is on record as 81% with Tobacco mosaic virus [1] and 70% in the experiment on Tobacco mosaic virus [3].

With `COc1ccc(-c2csc(NC(=O)c3snnc3C)n2)cc1`, the inhibition of growth at 50 µg/mL with Alternaria solani came to 4%; in the experiment with Alternaria mali, 15.5%; in the experiment with Mycosphaerella arachidis, 14.3%; in the experiment on Sclerotinia sclerotiorum it was 5.6%; in the experiment on Colletotrichum lagenaria it was 5.9%; with Fusarium fujikuroi, 10.5%. Moreover, the inhibition of growth at 50 µg/mL in the experiment with Fusarium oxysporum turned out to be 3.3%; in experiment [2], 0%; in the experiment with Cytospora mali, 8.7%; in the experiment on Fusarium graminearum it was 25%; in experiment [4], 4%. Besides, the “growth inhibition (GI)” value in the experiment on Botrytis cinerea, in the experiment on Alternaria kikuchiana, with Phomopsis asparagi and in the experiment on Ustilaginoidea virens was “inactive” throughout. In the experiment on Puccinia triticina, the “growth inhibition (GI)” value turned out to be 45%. Besides, the Activity with Tobacco mosaic virus [3] worked out at 35%.

In the case of `CCc1sc(NC(=O)c2snnc2C)nc1-c1ccc(Cl)cc1Cl`, the inhibition of growth at 50 µg/mL in the experiment with Alternaria solani came to 33.3%; in the experiment on Alternaria mali it was 35%; with Botrytis cinerea it was 40%; in the experiment with Mycosphaerella arachidis, 14.3%; with Alternaria kikuchiana, 37.5%; in the experiment with Sclerotinia sclerotiorum, 61.5%. Also, the inhibition of growth at 50 µg/mL in the experiment on Colletotrichum lagenaria stood at 26.7%; in the experiment on Fusarium fujikuroi, 64.3%; in the experiment on Fusarium oxysporum, 13.3%; in the experiment with Phomopsis asparagi, 12.5%; in [2] it was 20%; with Cytospora mali, 44.4%. Besides, the results for the inhibition of growth at 50 µg/mL (in the experiment on Ustilaginoidea virens; in the experiment with Fusarium graminearum; in experiment [4]) were 33.3%, 25% and 20.1%, respectively. Moreover, in the experiment on Puccinia triticina, the “growth inhibition (GI)” value amounted to 0%. Moreover, the Activity in the experiment with Tobacco mosaic virus [3] is listed as 0%.

As for `Cc1nnsc1C(=O)Nc1nc(-c2ccccc2)cs1`, the inhibition of growth at 50 µg/mL with Alternaria solani was determined as 15.8%; in the experiment on Alternaria mali, 10%; with Botrytis cinerea it was 8.3%; in the experiment on Mycosphaerella arachidis, 14.3%; in the experiment on Alternaria kikuchiana it was 37.5%; with Sclerotinia sclerotiorum, 47.3%. In addition, the inhibition of growth at 50 µg/mL with Colletotrichum lagenaria worked out at 6.7%; in the experiment on Fusarium fujikuroi it was 64.3%; with Fusarium oxysporum, 13.3%; in the experiment with Phomopsis asparagi, 6.3%; in [2], 40%; in the experiment with Cytospora mali it was 22.2%. Besides, the inhibition of growth at 50 µg/mL in the experiment with Ustilaginoidea virens was 55.6%; with Fusarium graminearum, 18.8%; in experiment [4], 15.8%. Moreover, the Activity with Tobacco mosaic virus [1] is reported as 74%; in the experiment on Tobacco mosaic virus [3] it was 70%. For the same compound, in the experiment on Puccinia triticina, the “growth inhibition (GI)” value turned out to be 0%.

As to `Cc1nnsc1C(=O)Nc1nc(-c2ccc([N+](=O)[O-])cc2)cs1`, the inhibition of growth at 50 µg/mL turned out to be 20% in the experiment on Alternaria solani; 24.1% in the experiment with Alternaria mali; 35.7% with Mycosphaerella arachidis; 0% with Alternaria kikuchiana; 11.1% with Sclerotinia sclerotiorum; 17.6% in the experiment on Colletotrichum lagenaria. Moreover, the inhibition of growth at 50 µg/mL was determined as 5.3% in the experiment with Fusarium fujikuroi; 13.3% in the experiment with Fusarium oxysporum; 14.3% in [2]; 26.1% in the experiment with Cytospora mali; 37.5% in the experiment on Fusarium graminearum; 8% in experiment [4]. The “growth inhibition (GI)” value in the experiment on Botrytis cinerea, in the experiment on Puccinia triticina, with Phomopsis asparagi and in the experiment with Ustilaginoidea virens was “inactive” each time. Also, in the experiment on Tobacco mosaic virus [3], the Activity turned out to be 0%.

As for `COc1ccc(-c2nnc(-c3snnc3C)o2)cc1`, the inhibition of growth at 50 µg/mL is 17.6% in the experiment with Alternaria solani; 37.9% in the experiment with Alternaria mali; 33.3% in experiment [5]; 31% in the experiment on Botrytis cinerea; 17.6% in the experiment on Mycosphaerella arachidis; 31% with Ceratobasidium cereale. For the same compound, the inhibition of growth at 50 µg/mL in the experiment with Sclerotinia sclerotiorum came out at 23.5%; with Fusarium fujikuroi it was 0%; in the experiment with Fusarium oxysporum, 0%; in [2], 0%; in the experiment with Cytospora mali it was 47.2%; with Rhizoctonia solani, 0%. In addition, the results for the inhibition of growth at 50 µg/mL (with Ustilaginoidea virens; in the experiment on Fusarium graminearum; in experiment [4]) were 29.4%, 37.9% and 29.4%, respectively. The figures for the Activity with Tobacco mosaic virus [1] and in the experiment with Tobacco mosaic virus [3] were 78% and 80%, respectively. Moreover, in the experiment with Puccinia triticina, the “growth inhibition (GI)” value was found to be 0%. Moreover, the “growth inhibition (GI)” value with Phytophthora infestans was “inactive”.

For `CCCc1sc(NC(=O)c2snnc2C)nc1-c1ccc(Cl)cc1Cl`, the inhibition of growth at 50 µg/mL with Alternaria solani was found to be 4%; with Alternaria mali, 6.9%; in the experiment with Mycosphaerella arachidis it was 35.7%; in the experiment with Sclerotinia sclerotiorum it was 22.2%; with Colletotrichum lagenaria, 11.8%; with Fusarium fujikuroi, 21.1%. In addition, the inhibition of growth at 50 µg/mL was 10% in the experiment with Fusarium oxysporum; 3.6% in [2]; 4.3% in the experiment with Cytospora mali; 25% with Fusarium graminearum; 12% in experiment [4]. Moreover, the “growth inhibition (GI)” value in the experiment with Botrytis cinerea, with Alternaria kikuchiana, in the experiment with Phomopsis asparagi and in the experiment on Ustilaginoidea virens was “inactive” each time. In the experiment on Puccinia triticina, the “growth inhibition (GI)” value was 30%. Further, the Activity in the experiment on Tobacco mosaic virus [3] amounted to 20%.
